Square brackets hold non-standard residues; d marks the D form. Peptide text beside a SMILES is read from it. Dmt = Cc1cc(O)cc(C)c1C[C@H](N)C(=O)O; Tic = O=C(O)[C@@H]1Cc2ccccc2CN1
Legend:
Mu-type opioid receptor [1] = target: Mu-type opioid receptor (Cavia porcellus, UniProt P97266); assay: In vitro inhibitory activity against electrically evoked contractions of guinea pig ileum (GPI); assay type: functional, tissue-based
In short: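 Isolated tissue bioassay. IC50 read from concentration–response curves of agonist inhibition. Mean ± SE of at least five fresh tissue samples, with an internal standard peptide run for each tissue.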

[2] = target: Delta-type opioid receptor (Mus musculus) (UniProt P32300); settings: Vas deferens
[3] = Relative binding to mu and delta opioid receptors (ratio of Ki)
Mu-type opioid receptor [4] = target: Mu-type opioid receptor (Rattus norvegicus, UniProt P33535); assay: Inhibition of [3H]DAGO binding to Opioid receptor mu 1 of rat brain P2 synaptosomes; assay type: subcellular
In short: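 Competition binding on rat brain P2 synaptosomes. Synaptosomes were preincubated 60 min at room temperature in 0.1 M NaCl, 0.4 mM GDP, 50 mM HEPES pH 7.5 and 50 µg/mL soybean trypsin inhibitor to strip endogenous opioids, then washed, stored at -80 °C, and labelled with [3H]DAGO. Incubation ran 2 h at room temperature to equilibrium. Nonspecific binding was set with 2 µM unlabelled peptide. Bound ligand was collected by GF/C filtration and counted. Five to eight doses in duplicate, 3–5 repetitions on separate preparations, mean ± SE. Ki by Cheng–Prusoff.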

[5] = target: Delta-type opioid receptor (Rattus norvegicus, UniProt P33533); assay: Inhibition of [3H]DPDPE binding to Opioid receptor delta 1 of rat brain P2 synaptosomes; assay type: subcellular
In short: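 Rat brain P2 synaptosomes, pretreated 60 min at room temperature in 0.1 M NaCl, 0.4 mM GDP, 50 mM HEPES pH 7.5 and 50 µg/mL trypsin inhibitor, then washed and frozen at -80 °C. Competition against [3H]DPDPE for 2 h at room temperature. Nonspecific binding defined with 2 µM unlabelled peptide. Filtered on GF/C and counted. Five to eight doses in duplicate, 3–5 independent preparations, mean ± SE. Ki via Cheng–Prusoff.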

[6] = target: Delta-type opioid receptor (Mus musculus, UniProt P32300); assay: In vitro inhibitory activity against electrically evoked contractions of in mouse vas deferens (MVD); assay type: functional, tissue-based
[7] = target: Delta-type opioid receptor (Mus musculus) (UniProt P32300); assay: In vitro inhibitory activity against electrically evoked contractions of the mouse vas deferens (MVD); assay type: functional, tissue-based

Chain of Delta-type opioid receptor (Mus musculus) (P32300 whole entry): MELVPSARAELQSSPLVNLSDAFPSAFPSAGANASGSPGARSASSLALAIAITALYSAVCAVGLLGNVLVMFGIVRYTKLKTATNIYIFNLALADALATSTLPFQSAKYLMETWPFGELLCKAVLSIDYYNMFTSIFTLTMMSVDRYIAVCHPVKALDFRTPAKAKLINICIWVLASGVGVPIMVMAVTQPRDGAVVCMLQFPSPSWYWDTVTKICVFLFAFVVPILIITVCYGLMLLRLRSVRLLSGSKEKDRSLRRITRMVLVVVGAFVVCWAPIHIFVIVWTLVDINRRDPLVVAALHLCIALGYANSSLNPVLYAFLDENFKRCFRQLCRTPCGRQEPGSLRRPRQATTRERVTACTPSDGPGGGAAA
Chain of Delta-type opioid receptor (Mus musculus, UniProt P32300) (P32300 whole entry): as above
Chain of Mu-type opioid receptor (Rattus norvegicus, UniProt P33535) (P33535 whole entry): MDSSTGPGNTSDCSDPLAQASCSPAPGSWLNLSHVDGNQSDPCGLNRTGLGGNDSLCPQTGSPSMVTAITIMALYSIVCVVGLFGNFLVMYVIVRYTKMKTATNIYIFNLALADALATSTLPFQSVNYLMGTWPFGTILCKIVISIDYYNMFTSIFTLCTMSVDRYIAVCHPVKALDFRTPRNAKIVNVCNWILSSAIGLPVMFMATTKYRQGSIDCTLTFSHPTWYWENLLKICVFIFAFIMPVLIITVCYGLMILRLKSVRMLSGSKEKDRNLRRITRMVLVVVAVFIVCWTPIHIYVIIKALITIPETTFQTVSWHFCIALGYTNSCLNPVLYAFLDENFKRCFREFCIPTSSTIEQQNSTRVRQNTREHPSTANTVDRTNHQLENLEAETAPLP
Chain of Delta-type opioid receptor (Rattus norvegicus, UniProt P33533) (P33533 whole entry): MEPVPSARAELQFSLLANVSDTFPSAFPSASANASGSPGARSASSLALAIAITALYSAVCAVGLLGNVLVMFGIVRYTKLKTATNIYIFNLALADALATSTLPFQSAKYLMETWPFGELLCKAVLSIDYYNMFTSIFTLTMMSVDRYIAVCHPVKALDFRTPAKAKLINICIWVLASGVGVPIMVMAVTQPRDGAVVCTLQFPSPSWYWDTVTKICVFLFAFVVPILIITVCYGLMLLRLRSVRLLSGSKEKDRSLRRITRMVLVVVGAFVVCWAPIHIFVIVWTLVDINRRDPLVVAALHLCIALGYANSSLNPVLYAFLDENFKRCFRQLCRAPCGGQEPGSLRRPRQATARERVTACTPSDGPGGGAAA
Chain of Mu-type opioid receptor (Cavia porcellus, UniProt P97266) (P97266 whole entry): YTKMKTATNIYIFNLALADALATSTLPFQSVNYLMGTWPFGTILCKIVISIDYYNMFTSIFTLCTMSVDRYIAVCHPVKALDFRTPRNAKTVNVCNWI

SMILES	IC50 (Mu-type opioid receptor [1]) [nM]	Ke [2] [nM]	Selectivity [3]	Ki (Mu-type opioid receptor [4]) [nM]	Ki [5] [nM]	IC50 [6] [nM]	Ke [7] [nM]
Cc1cc(O)cc(C)c1C[C@H](N)C(=O)N1Cc2ccccc2C[C@H]1C(=O)NCCc1nc2ccccc2[nH]1	108	4.78	82				
C[C@@H](NC(=O)[C@@H](N)Cc1ccc(O)cc1)C(=O)N[C@@H](Cc1ccccc1)C(=O)NCC(=O)N[C@@H](Cc1ccc(O)cc1)C(=O)N1CCC[C@H]1C(=O)N[C@@H](CO)C(N)=O [DERMORPHIN]	1.21			1.22			
Cc1cc(O)cc(C)c1C[C@H](N)C(=O)N1Cc2ccccc2C[C@H]1C(=O)N[C@H](C)c1nc2ccccc2[nH]1	6.36		5	0.233	0.047	0.026	
CC(C)[C@H](NC(=O)[C@H](CC(=O)O)NC(=O)[C@H](Cc1ccccc1)NC(=O)[C@H](C)NC(=O)[C@@H](N)Cc1ccc(O)cc1)C(=O)N[C@H](C(=O)NCC(=O)O)C(C)C	> 1200		1140	272	0.24	0.3	
Cc1cc(O)cc(C)c1C[C@H](N)C(=O)N1Cc2ccccc2C[C@H]1C(=O)N[C@@H](Cc1nc2ccccc2[nH]1)C(=O)O	1560		516	21.7	0.042	0.015	
Cc1cc(O)cc(C)c1C[C@H](N)C(=O)N1Cc2ccccc2C[C@H]1C(=O)N[C@@H](C)c1nc2ccccc2[nH]1	71.7		6.5	0.411	0.063		
Cc1cc(O)cc(C)c1C[C@H](N)C(=O)N1Cc2ccccc2C[C@H]1C(=O)N[C@H](C)C(N)=O (H-[Dmt]-[Tic]-[dA]-NH2)	> 10000	25.1	158	47.5	0.301		
Cc1cc(O)cc(C)c1C[C@H](N)C(=O)N1Cc2ccccc2C[C@H]1C(=O)N[C@@H](C)C(N)=O (H-[Dmt]-[Tic]-Ala-NH2)		10	195				
Cc1cc(O)cc(C)c1C[C@H](N)C(=O)N1Cc2ccccc2C[C@H]1C(=O)N[C@@H](CC(N)=O)C(=O)O (H-[Dmt]-[Tic]-Asn-OH)	> 10000	5.88	73	80.3	1.1		
Cc1cc(O)cc(C)c1C[C@H](N)C(=O)N1Cc2ccccc2C[C@H]1C(=O)NCc1nc2ccccc2[nH]1	40.7					0.035	
Cc1cc(O)cc(C)c1C[C@H](N)C(=O)N1Cc2ccccc2C[C@H]1C(=O)N[C@@H](CC(=O)O)c1nc2ccccc2[nH]1			122				
Cc1cc(O)cc(C)c1C[C@H](N)C(=O)N1Cc2ccccc2C[C@H]1C(=O)N[C@@H](CC(=O)O)C(N)=O (H-[Dmt]-[Tic]-Asp-NH2)	> 10000		8880	2560	0.289		7.58

Reference: ChEMBL document CHEMBL1135679, “Potent delta-opioid receptor agonists containing the Dmt-Tic pharmacophore” (J Med Chem, 2002)
